Results gathered from unrelated publications.
Target: STE20/SPS1-related proline-alanine-rich protein kinase (STK39, Homo sapiens, UniProt Q9UEW8)

The remaining binding of `Cn1cncc1[C@](O)(COc1ccc(C#N)cc1-c1ccc(OC(F)(F)F)cc1)c1ccc(C#N)cc1` is reported as 50% (cell-free assay; competition with immobilised ligand; 1 µM).
With `Cc1nn(C)cc1-c1nc2c(N3CCN(Cc4ccc(Cl)cc4)CC3)c(Cl)cnc2[nH]1` the remaining binding was 100% (binding; competition with immobilised ligand; 1 µM).
For `Nc1ncc(-c2nc(N3CCOCC3)nc(N3CCOCC3)n2)c(C(F)F)n1`, the remaining binding was 70% (binding; competition with immobilised ligand; 10 µM).
The remaining activity of `CC(C)(C)c1cc(C=C(C#N)C#N)cc(Br)c1O` is reported as 87.6% (enzyme activity; inhibitor; 0.5 µM).
For `COc1ncccc1-c1cnn2ccc(N3CCN(C(=O)OC(C)C)CC3)nc12`, the remaining binding was 88% (binding; competition with immobilised ligand; 1 µM).
With `N#CC1(c2ccccn2)CCN(Cc2cc(C(=O)O)c(=O)n3ccccc23)CC1` the remaining binding was 56% (cell-free assay; competition with immobilised ligand; 1 µM).
With `COc1cc(Nc2ncc(F)c(Nc3ccc4c(n3)NC(=O)C(C)(C)O4)n2)cc(OC)c1OC` the inhibition was 65% (binding; 10 µM).
The remaining signal of `O=c1[nH]c2ccccc2n1C1CCN(Cc2ccc(-c3[nH]c4cc5ncnc5cc4nc3-c3ccccc3)cc2)CC1` is reported as 98.2% (cell-free assay; 0.5 µM).
